We go through three molecules from ChEMBL document CHEMBL4680079, “Discovery of a Quinoline-4-carboxamide Derivative with a Novel Mechanism of Action, Multistage Antimalarial Activity, and Potent in Vivo Efficacy” (J Med Chem, 2016).

≈ marks a conversion by molar mass, not a printed value.

Data set [1] relates to Plasmodium berghei. In words: Antiplasmodial activity against Plasmodium berghei ookinete form assessed as growth inhibition incubated for 22 hrs by GFP-based fluorescence microscopic analysis. The class given is functional, organism-based.
The subject of data set [2] is Plasmodium falciparum. As to the kind of experiment: Antiplasmodial activity against late stage (IV/V) Plasmodium falciparum NF54 gametocytes transfected with GFP-LUC assessed as growth inhibition incubated for 72 hrs by mitotracker Red-CMXROS dye based fluorescence microscopic analysis. The class given is functional, organism-based. The note with it: NF54, 72 h. Summed up:
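NF54 pfs16-LUC-GFP stage IV–V gametocytes (10% parasitaemia, 0.1% haematocrit) exposed to compound in 0.4% DMSO, three concentrations per log, for 72 h at 37°C under 5% CO2/5% O2/90% N2. MitoTracker Red CM-H2Xros then added for 16 h and viable gametocytes counted by imaging.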

Data set [3] relates to Plasmodium falciparum. In words: Antiplasmodial activity against chloroquine-sensitive Plasmodium falciparum 3D7 infected in human red blood cells assessed as growth inhibition by SYBR Green fluorescence assay. Format: functional, organism-based, RBC. The note with it: 3D7, Erythrocyte. The essentials:
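P. falciparum 3D7 grown in 5% human red cells in RPMI 1640 (pH 7.3) with 0.5% Albumax II, hypoxanthine and gentamicin at 37°C under 1% O₂/3% CO₂. Growth measured by SYBR green fluorescence (ex 485/em 528 nm), with mefloquine as assay control. EC50 calculated.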

A further data set has as its system MRC5. As to the kind of experiment: Antiproliferative activity against human MRC5 cells assessed as reduction in cell viability after 68 hrs by resazurin dye based fluorescence assay. The note with it: MRC5, 68 h. Summed up:
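MRC-5 fibroblasts plated overnight as monolayers, exposed to compound pre-diluted in MEM for 68 h. Resazurin then added (final 50 μM) for 3 h, fluorescence read at ex 528/em 590 nm. Signal converted to % inhibition against high- and no-inhibition controls. Plates accepted at Z' > 0.5.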

A short description of data set [4]: Intrinsic clearance in CD1 mouse liver microsomes at 0.5 uM in presence of NADPH incubated upto 30 mins by UPLC-MS/MS analysis. The note with it: 0.5 h. Format: ADME, Microsome. Summed up:
(§1)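 Compound at 0.5 μM incubated with female CD1 mouse, male Sprague-Dawley rat or pooled human liver microsomes (0.5 mg/mL, 50 mM potassium phosphate, pH 7.4). Reaction started with excess NADPH. Samples taken at 0-30 min, quenched in acetonitrile, analysed by UPLC-MS/MS. Verapamil used as control, single time course.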

Data set [5] in a line: Kinetic aqueous solubility of the compound by laser nephelometry. The class given is physicochemical. The note with it: read-out: Kinetic_solubility. Summed up: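 Kinetic solubility measured by laser nephelometry. DMSO serial dilutions diluted into water to give final 100–5 μg/mL at 1.0% DMSO. Read immediately, in triplicate aliquots.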
Data set [6] in a line: Permeability of the compound at 10 uM incubated for 5 hrs by UPLC-MS/MS analysis based PAMPA method. The class given is ADME. The conditions noted are these: read-out: permeability. The essentials:
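PAMPA run on a lipid-oil-lipid tri-layer filter at pH 7.4. Compound at 10 μM in PBS (DMSO ≤5%) in donor wells, PBS in acceptor wells, kept 5 h at room temperature. Both compartments quantified by UPLC-MS/MS. Data accepted only when recovery exceeded 70%.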

Data set [7] can be described thus: Protein binding in CD1 mouse plasma measured after 5 hr by UPLC-MS/MS analysis based equilibrium dialysis method. Format: ADME, cell-free. The conditions noted are these: mouse, 5 h. The essentials: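 Equilibrium dialysis of female CD1 mouse plasma spiked at 10 μg/mL (12-14 kDa membrane) against isotonic buffer for 5 h at ~37°C with shaking. Unbound fraction taken as the buffer/plasma peak-area ratio by UPLC-MS/MS. n=6 replicates, run in triplicate.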
(In equilibrium dialysis free small molecules cross a membrane that holds back macromolecules.)

In data set [8] the target is Voltage-gated inwardly rectifying potassium channel KCNH2 (Homo sapiens, UniProt Q12809). As to the kind of experiment: Inhibition of human ERG by IonWorks patch-clamp electrophysiology method. The essentials:
(§2)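 hERG K⁺ channel inhibition measured by IonWorks patch-clamp electrophysiology. Eight-point concentration-response curves made from 3-fold serial dilutions down from the maximum final assay concentration. Each curve generated on 2 occasions.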

Data set [9] can be described thus: Intrinsic clearance in Sprague-Dawley rat liver microsomes at 0.5 uM in presence of NADPH incubated upto 30 mins by UPLC-MS/MS analysis. The class given is ADME, Microsome. The conditions noted are these: 0.5 h. The essentials: as §1
Data set [10] in a line: Intrinsic clearance in human liver microsomes at 0.5 uM in presence of NADPH incubated upto 30 mins by UPLC-MS/MS analysis. The class given is ADME, Microsome. The conditions noted are these: 0.5 h. The essentials: as §1
(Liver microsomes are vesicles of endoplasmic reticulum, rich in cytochrome P450 enzymes.)

A further data set addresses hERG (KCNH2) (Homo sapiens, UniProt Q12809). As to the kind of experiment: Inhibition of human ERG at 11 uM by IonWorks patch-clamp electrophysiology method relative to control. Summed up:
as §2
For orientation: Patch clamp records ionic current or voltage across a cell membrane.

The nature of data set [11]: Clearance in NMRI mouse blood at 3 mg/kg, iv administered as bolus dose by UPLC-MS/MS analysis. Format: ADME, organism-based. The essentials:
(§3)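 Intravenous bolus solution, 3 mg free base/kg (5 mL/kg; 10% DMSO, 90% saline), given to female NMRI mice (n=3). Compound level in blood determined by UPLC-MS/MS. PK parameters derived from the blood concentration-time curve.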

Data set [12] in a line: Volume of distribution at steady state in NMRI mouse at 3 mg/kg, iv administered as bolus dose by UPLC-MS/MS analysis. Format: ADME, organism-based. The note with it: in vivo, read-out: Vdss. The essentials: as §3
The nature of data set [13]: Half-life in NMRI mouse at 3 mg/kg, iv administered as bolus dose by UPLC-MS/MS analysis. Format: ADME, organism-based. The note with it: in vivo. Summed up:
as §3

Data set [14] in a line: Cmax in NMRI mouse at 10 mg/kg, po administered as gavage by UPLC-MS/MS analysis. The conditions noted are these: in vivo. The arrangement: route oral, dose 10 mg/kg. Format: ADME, organism-based. Summed up:
(§4)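 Female NMRI mice (n=3) dosed by oral gavage as a solution at 10 mg free base/kg (10 mL/kg; vehicle 5 or 10% DMSO, 40% PEG400). Blood levels measured by UPLC-MS/MS. Parameters derived from the blood concentration-time curve.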

A short description of data set [15]: AUC in NMRI mouse at 10 mg/kg, po administered as gavage by UPLC-MS/MS analysis. Also on record: dose 10 mg/kg. The note with it: in vivo. Format: ADME, organism-based. The essentials:
as §4

Data set [16] can be described thus: Tmax in NMRI mouse at 10 mg/kg, po administered as gavage by UPLC-MS/MS analysis. Format: ADME, organism-based. The conditions noted are these: in vivo. The essentials: as §4
Data set [17] in a line: Oral bioavailability in NMRI mouse at 10 mg/kg administered via gavage by UPLC-MS/MS analysis. Format: ADME, organism-based. The note with it: in vivo. The essentials:
as §4

Data set [18] has as its system Plasmodium berghei. In words: Antiplasmodial activity against Plasmodium berghei ANKA infected in NMRI mouse assessed as reduction in parasitemia at 30 mg/kg, po QD for 4 days. The conditions noted are these: time 4 day. The class given is functional. Also on record: scale not given: the % may be the effect or the level left. Summed up:
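Female NMRI mice (n=3 per group, randomized, not blinded) infected with GFP-transfected P. berghei ANKA. Oral dosing once daily for 4 days in 10% DMSO/40% PEG400/50% water or HPMC suspension vehicle. Parasitaemia measured by flow cytometry on blood collected 96 h after infection. Mice watched for toxicity over 4 h post-dose each day.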

For data set [19], the system named is Plasmodium berghei. In words: Antiplasmodial activity against Plasmodium berghei ANKA infected in NMRI mouse assessed as survival days at 30 mg/kg, po QD for 4 days. Format: functional. The note with it: time 4 day.
Data set [20] in a line: Toxicity in NMRI mouse assessed as maximum tolerated dose administered twice a day for 4 days. The conditions noted are these: in vivo, time 4 day.
Another data set deals with HepG2. In words: Antiproliferative activity against human HepG2 cells assessed as reduction in cell viability. Format: cell-based.

Chain of Voltage-gated inwardly rectifying potassium channel KCNH2 (Q12809 whole entry): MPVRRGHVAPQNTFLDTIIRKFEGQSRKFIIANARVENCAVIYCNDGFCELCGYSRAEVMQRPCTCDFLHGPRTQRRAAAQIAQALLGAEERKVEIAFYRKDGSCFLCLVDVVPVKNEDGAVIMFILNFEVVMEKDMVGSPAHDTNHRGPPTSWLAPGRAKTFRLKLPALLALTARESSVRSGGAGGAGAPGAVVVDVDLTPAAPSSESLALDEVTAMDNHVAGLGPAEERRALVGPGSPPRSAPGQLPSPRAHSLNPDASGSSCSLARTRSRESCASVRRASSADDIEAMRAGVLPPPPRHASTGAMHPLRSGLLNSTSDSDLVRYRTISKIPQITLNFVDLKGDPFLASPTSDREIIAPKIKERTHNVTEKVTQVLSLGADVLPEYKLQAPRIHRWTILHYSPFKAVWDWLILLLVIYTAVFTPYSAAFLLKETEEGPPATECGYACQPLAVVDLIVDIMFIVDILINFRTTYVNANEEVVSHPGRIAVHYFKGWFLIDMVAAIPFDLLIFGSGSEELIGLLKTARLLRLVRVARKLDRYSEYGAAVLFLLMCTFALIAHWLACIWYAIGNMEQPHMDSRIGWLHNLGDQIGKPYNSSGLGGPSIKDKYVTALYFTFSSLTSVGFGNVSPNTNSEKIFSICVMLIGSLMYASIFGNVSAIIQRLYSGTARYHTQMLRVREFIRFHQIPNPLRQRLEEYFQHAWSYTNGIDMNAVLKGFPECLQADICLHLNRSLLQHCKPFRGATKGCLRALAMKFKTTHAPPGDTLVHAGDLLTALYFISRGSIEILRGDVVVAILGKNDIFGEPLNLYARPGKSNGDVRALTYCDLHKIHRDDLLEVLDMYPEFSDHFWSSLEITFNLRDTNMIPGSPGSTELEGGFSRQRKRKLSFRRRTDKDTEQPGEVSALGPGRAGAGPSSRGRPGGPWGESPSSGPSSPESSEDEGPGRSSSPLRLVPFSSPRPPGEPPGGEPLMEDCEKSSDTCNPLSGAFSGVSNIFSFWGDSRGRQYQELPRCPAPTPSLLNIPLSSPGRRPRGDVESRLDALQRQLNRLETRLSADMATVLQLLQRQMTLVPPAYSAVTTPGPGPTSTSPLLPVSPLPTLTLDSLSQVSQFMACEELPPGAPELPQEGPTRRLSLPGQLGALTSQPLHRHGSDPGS
Chain of hERG (KCNH2) (Q12809 whole entry): as above

For `O=C(NCCN1CCCC1)c1cc(-c2ccc(S(=O)(=O)N3CCOCC3)cc2)nc2ccc(F)cc12`, the half-maximal effective concentration (EC50) (commonly the concentration at which the effect is half-maximal) in the data set with Plasmodium berghei [1] came out at 0.015 µM; in the data set with Plasmodium falciparum [2], 0.152 µM; in the data set on Plasmodium falciparum [3], 0.004 µM; in the data set on MRC5, 21 µM. The CLH in data set [4] amounted to 1.9 mL/min/g. The solubility kinetic in data set [5] was found to be 109 µM (≈ 55.9 µg/mL). Also, in [6], the Papp at 5 h, 10 µM worked out at 2.9 ×10⁻⁶ cm/s. This molecule yielded a PPB in data set [7] of 75%. Besides, the IC50 (usually the concentration that gives 50% inhibition) in [8] was found to be 11 µM.

In the case of `O=C(NCCN1CCCC1)c1cc(NCCCN2CCOCC2)nc2ccc(F)cc12`, the values for the EC50 with Plasmodium falciparum [3] and in the data set on MRC5 were 0.07 µM and 41 µM, respectively. Besides, the CLH in data set [4] was 0.8 mL/min/g; in [9] it was less than 0.5 mL/min/g; in data set [10], less than 0.5 mL/min/g. Also, the solubility kinetic in data set [5] is 230 µM (≈ 98.8 µg/mL). Also, the Papp at 5 h, 10 µM in data set [6] is 0.23 ×10⁻⁶ cm/s. This molecule also registered a PPB in data set [7] of 59%. The molecule also showed an IC50 in data set [8] of more than 11 µM. In addition, the inhibition (commonly the share of the control response that was lost under treatment) at 11 µM against hERG (KCNH2) was determined as 16%. For the same molecule, the clearance – broadly, the volume of plasma or blood freed of the substance per unit of time – in data set [11] stood at 14 mL/min/kg. Besides, the Vd in [12] is 3 L/kg. Besides, the half-life (commonly how long it takes for the measured level to halve) in [13] was 3.2 h. Besides, in data set [14], the peak level (Cmax) was 315 ng/mL. Moreover, the AUC (commonly concentration integrated over time) in [15] is 1550 ng·h/mL. The Tmax (as a rule, the time at which the peak concentration occurs) in [16] was 2 h. Also, the bioavailability (commonly the share of a dose that reaches the circulation, judged against a reference dose that is usually intravenous) in [17] was 15%. In the data set on Plasmodium berghei [18], the Activity is 93%. Also, the Survival in the data set with Plasmodium berghei [19] was determined as 7 days. In addition, in data set [20], the MTD – broadly, the largest dose that counted as tolerated – at 96 h was found to be 300 mg/kg.

As to `CN(CCN1CCCC1)C(=O)c1cc(-c2ccc(CN3CCOCC3)cc2)nc2ccc(F)cc12`, the EC50 is 0.087 µM with Plasmodium falciparum [3] and more than 50 µM in the data set on HepG2. Besides, the CLH in [4] is less than 0.5 mL/min/g. Besides, in data set [5], the solubility kinetic is more than 210 µM. Further, in data set [6], the Papp at 5 h, 10 µM is 13.7 ×10⁻⁶ cm/s.
